Key:
Assay type in all cases: functional, cell-based
SF-268 = assay: Cytotoxicity against human SF268 cells by resazurin dye based Alamar blue assay
Outline: (§1)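 Resazurin-based colorimetric (Alamar Blue) read-out of in vitro cytotoxicity in human cancer lines: NCI-H460 non-small-cell lung, SF-268 CNS glioma, MCF-7 breast, PC-3M metastatic prostate adenocarcinoma, MDA-MB-231 breast adenocarcinoma. Doxorubicin served as positive control and DMSO as negative control. Run in triplicate. Compounds tested up to 5.0 μM; IC50 values derived.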

MDA-MB-231 = assay: Cytotoxicity against human MDA-MB-231 cells by resazurin dye based Alamar blue assay; outline: as §1
MCF7 = assay: Cytotoxicity against human MCF7 cells by resazurin dye based Alamar blue assay; outline: as §1
PC-3M = assay: Cytotoxicity against human PC3M cells by resazurin dye based Alamar blue assay; outline: as §1
NCI-H460 = assay: Cytotoxicity against human NCI-H460 cells by resazurin dye based Alamar blue assay; outline: as §1

Compound | IC50 (SF-268) | IC50 (MDA-MB-231) | IC50 (MCF7) | IC50 (PC-3M) | IC50 (NCI-H460)
COc1cc(O)c2c(c1)C(=O)C(C)=CC2=O | > 5 µM | 1200 nM | 3.1 µM | 4.9 µM | > 5000 nM
COc1cccc2c1C(=O)c1c(O)c3c(c(O)c1C2=O)C[C@@](O)(C(=O)CO)C[C@@H]3O[C@H]1C[C@H](N)[C@H](O)[C@H](C)O1 [DOXORUBICIN] | – | 600 nM | – | 0.2 µM | 400 nM
COc1cc(O)c2c(c1)C(=O)c1cocc1C2=O [MONOSPORASCONE] | > 5 µM | 3800 nM | > 5 µM | > 5 µM | > 5000 nM
